Results taken from ChEMBL document CHEMBL2440047, “Design, synthesis, and structure-activity relationships of azolylmethylpyrroloquinolines as nonsteroidal aromatase inhibitors” (J Med Chem, 2013).
Calls of active or inactive are those of the source. No cut-off for these calls is given here.

Legend:
[1] = tested on: Jurkat; assay: Growth inhibition of non-estrogen-sensitive human Jurkat cells after 72 hrs by MTT assay; assay type: functional
How it was run: (§1)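 Cells were seeded at 8x10^3 per well and left 18 h at 37 °C, 5% CO2, then exposed 72 h to compound at several concentrations from 10 mM DMSO stocks (final DMSO ≤0.25%). Jurkat, RS4;11 and SEM were grown in RPMI-1640; H295R in DMEM-F12 with 2% FBS plus insulin-transferrin-selenium. Viability read by MTT.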

[2] = tested on: OVCAR-3; assay: Growth inhibition of estrogen-sensitive human OVCAR3 cells after 72 hrs by MTT assay; assay type: functional; conditions: OVCAR-3, 72 h; how it was run: as §1
[3] = tested on: NCI-H295R; assay: Growth inhibition of estrogen-sensitive human NCI-H295R cells after 72 hrs by MTT assay; assay type: functional; how it was run: as §1
[4] = tested on: MCF7; assay: Growth inhibition of estrogen-sensitive human MCF7 cells after 72 hrs by MTT assay; assay type: functional; conditions: MCF7, 72 h; how it was run: as §1
[5] = tested on: IGROV-1; assay: Growth inhibition of estrogen-sensitive human IGROV1 cells after 72 hrs by MTT assay; assay type: functional; conditions: IGROV-1, 72 h; how it was run: as §1
[6] = Growth inhibition of non-estrogen-sensitive human SEM cells after 72 hrs by MTT assay; assay type: functional; how it was run: as §1
[7] = target: T1, Aromatase (Homo sapiens, UniProt P11511); assay: Inhibition of aromatase (unknown origin) using 7-methoxy-4-trifluoromethylcoumarin as substrate after 30 mins by fluorimetric analysis
T1 sequence (P11511 whole entry): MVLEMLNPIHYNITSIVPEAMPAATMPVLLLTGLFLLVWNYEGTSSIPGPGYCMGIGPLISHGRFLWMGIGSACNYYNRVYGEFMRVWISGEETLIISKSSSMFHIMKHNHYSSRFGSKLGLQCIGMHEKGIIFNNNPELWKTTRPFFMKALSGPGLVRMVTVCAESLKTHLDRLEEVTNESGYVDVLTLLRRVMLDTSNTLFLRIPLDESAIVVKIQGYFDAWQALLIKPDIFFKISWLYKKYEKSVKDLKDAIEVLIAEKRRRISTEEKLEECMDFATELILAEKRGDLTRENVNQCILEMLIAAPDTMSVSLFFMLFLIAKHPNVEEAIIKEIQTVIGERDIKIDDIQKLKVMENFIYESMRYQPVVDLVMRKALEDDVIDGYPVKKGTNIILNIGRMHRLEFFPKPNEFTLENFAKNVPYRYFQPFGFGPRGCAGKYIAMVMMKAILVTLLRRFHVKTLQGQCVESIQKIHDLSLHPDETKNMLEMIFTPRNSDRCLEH
How it was run: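 Recombinant CYP19 from a high-throughput screening kit, with 7-methoxy-4-trifluoromethylcoumarin as substrate. Enzyme/substrate mix was then added for 30 min at 37 °C before stop reagent. Fluorescence read at λex 410 / λem 530 nm. IC50 given as mean ± SEM of three independent experiments run in duplicate.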

[8] = Growth inhibition of non-estrogen-sensitive human RS4:11 cells after 72 hrs by MTT assay; assay type: functional; conditions: RS4-11, 72 h; how it was run: as §1
[9] = tested on: HeLa; assay: Growth inhibition of non-estrogen-sensitive human HeLa cells after 72 hrs by MTT assay; assay type: functional; how it was run: as §1
[10] = tested on: HT-29; assay: Growth inhibition of non-estrogen-sensitive human HT-29 cells after 72 hrs by MTT assay; assay type: functional; conditions: HT-29, 72 h; how it was run: as §1
[11] = target: T2, Steroid 17-alpha-hydroxylase/17,20 lyase (Homo sapiens, UniProt P05093); assay: Inhibition of human CYP17 expressed in Escherichia coli using progesterone as substrate NADPH as cofactor
T2 sequence (P05093 whole entry): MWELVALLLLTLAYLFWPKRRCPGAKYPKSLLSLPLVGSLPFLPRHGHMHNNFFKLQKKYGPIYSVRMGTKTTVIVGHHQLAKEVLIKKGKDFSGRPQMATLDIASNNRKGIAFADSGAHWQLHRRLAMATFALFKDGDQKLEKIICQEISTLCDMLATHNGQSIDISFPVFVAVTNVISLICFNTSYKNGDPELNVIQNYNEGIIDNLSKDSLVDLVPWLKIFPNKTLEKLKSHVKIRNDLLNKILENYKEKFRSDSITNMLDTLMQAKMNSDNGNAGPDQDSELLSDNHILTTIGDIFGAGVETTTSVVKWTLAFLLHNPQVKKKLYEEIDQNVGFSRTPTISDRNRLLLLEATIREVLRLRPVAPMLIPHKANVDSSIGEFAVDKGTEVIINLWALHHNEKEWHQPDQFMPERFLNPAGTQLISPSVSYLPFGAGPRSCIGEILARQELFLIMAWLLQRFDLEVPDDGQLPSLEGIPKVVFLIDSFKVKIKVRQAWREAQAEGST
How it was run: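 Cell-free assay using the 50000g sediment of E. coli coexpressing human CYP17 and cytochrome P450 reductase, with progesterone substrate and NADPH cofactor. IC50 given as mean ± SEM of three independent experiments run in duplicate.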

[12] = target: T1, Aromatase; assay: Inhibition of CYP19 in human H295R cells using [1beta-3H(N)]-androst-4-ene-3,17-dione at 10 uM after 24 hrs by tritiated water release assay; assay type: cell-based
How it was run: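 Cells were then incubated 2 h with 0.5 µM [1β-3H(N)]-androst-4-ene-3,17-dione. Read-out is tritiated water release, expressed as % of untreated cells. Means ± SEM of two independent experiments, each in triplicate.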

[13] = target: T1, Aromatase; assay: Inhibition of aromatase (unknown origin) using 7-methoxy-4-trifluoromethylcoumarin as substrate at 10 uM after 30 mins by fluorimetric analysis; conditions: 0.5 h
[14] = target: T3, Cytochrome P450 11B1, mitochondrial (Homo sapiens, UniProt P15538); assay: Inhibition of human CYP11B1 using [1,2-3H]-11-deoxycorticosterone as substrate
T3 sequence (P15538 whole entry): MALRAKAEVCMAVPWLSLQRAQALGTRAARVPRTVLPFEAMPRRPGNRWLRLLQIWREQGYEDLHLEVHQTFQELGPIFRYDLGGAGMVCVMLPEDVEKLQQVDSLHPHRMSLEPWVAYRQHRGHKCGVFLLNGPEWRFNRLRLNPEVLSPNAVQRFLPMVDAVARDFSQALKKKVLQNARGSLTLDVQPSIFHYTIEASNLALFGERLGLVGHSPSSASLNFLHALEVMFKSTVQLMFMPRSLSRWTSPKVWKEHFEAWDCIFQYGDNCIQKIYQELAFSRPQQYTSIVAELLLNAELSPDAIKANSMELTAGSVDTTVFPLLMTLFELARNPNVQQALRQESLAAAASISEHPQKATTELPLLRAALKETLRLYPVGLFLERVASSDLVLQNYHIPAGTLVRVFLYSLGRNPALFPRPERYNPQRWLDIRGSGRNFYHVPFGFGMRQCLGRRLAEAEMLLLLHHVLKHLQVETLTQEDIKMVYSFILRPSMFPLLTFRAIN
How it was run: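 Hamster fibroblast V79MZh cells expressing human CYP11B1 were incubated with [1,2-3H]-11-deoxycorticosterone substrate and inhibitor at several concentrations. IC50 given as mean ± SEM of three independent experiments run in duplicate.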

[15] = target: T1, Aromatase; assay: Inhibition of aromatase in human H295R cells using [1beta-3H(N)]-androst-4-ene-3,17-dione as substrate at 10 uM after 24 hrs by tritiated water release assay
[16] = target: T1, Aromatase; assay: Activation of aromatase in human H295R cells using [1beta-3H(N)]-androst-4-ene-3,17-dione as substrate at 0.1 uM after 24 hrs by tritiated water release assay
[17] = tested on: MCF7; assay: Cell cycle arrest in estrogen-sensitive human MCF7 cells assessed as increase of accumulation at G1 phase after 24 hrs using propidium iodide staining by flow cytometry; assay type: functional, cell-based
[18] = tested on: MCF7; assay: Cell cycle arrest in estrogen-sensitive human MCF7 cells assessed as decrease of accumulation at S phase at 6 to 50 uM after 24 hrs using propidium iodide staining by flow cytometry; assay type: functional, cell-based
[19] = tested on: HeLa; assay: Cell cycle arrest in non-estrogen-sensitive human HeLa cells at 6 to 50 uM after 24 hrs using propidium iodide staining by flow cytometry; assay type: functional, cell-based

Row | Structure (SMILES) | GI50 [1] [µM] | GI50 [2] [µM] | GI50 [3] [µM] | GI50 [4] [µM] | IC50 [7] [µM] | GI50 [9] [µM] | GI50 [10] [µM] | IC50 [11] [µM] | inhibition (INH) [12] | inhibition (INH) [13] | IC50 [14] [µM] | inhibition at 10 µM [15] [%] | Activity [16] | GI50 [5] [µM] | GI50 [6] [µM] | GI50 [8] [µM] | Activity [17] | Activity [18] | Activity [19]
1 | COc1cccc(-c2cc(=O)c3ccc4[nH]ccc4c3[nH]2)c1 | 21.2 | 0.39 | 0.7 | 0.81 | 0.59 | 38.4 | 17.7 | – | – | – | – | – | – | 0.92 | 35 | 25 | – | – | –
2 | CCOC(=O)c1cc(-c2ccccc2)nc2c1ccc1c2ccn1CC | – | – | – | 18.5 | > 10 | – | 4.3 | – | Not Active | – | – | – | – | – | 13 | – | – | – | –
3 | CCOC(=O)c1cc(C)nc2c1ccc1[nH]ccc12 | – | – | – | – | > 10 | – | – | – | Not Active | – | – | – | – | – | – | – | – | – | –
4 | Cc1cc(C(=O)O)c2ccc3[nH]ccc3c2n1 | – | – | – | – | > 10 | – | – | – | Not Active | – | – | – | Active | – | – | – | – | – | –

Continued, in another order:

Row | GI50 [1] [µM] | GI50 [2] [µM] | GI50 [3] [µM] | GI50 [4] [µM] | IC50 [7] [µM] | GI50 [9] [µM] | GI50 [10] [µM] | IC50 [11] [µM] | inhibition (INH) [12] | inhibition (INH) [13] | IC50 [14] [µM] | inhibition at 10 µM [15] [%] | Activity [16] | Structure (SMILES) | GI50 [5] [µM] | GI50 [6] [µM] | GI50 [8] [µM] | Activity [17] | Activity [18] | Activity [19]
5 | 73.8 | > 100 | 46.2 | > 100 | 0.454 | 67.9 | > 100 | 0.55 | Not Active | Not Active | 0.96 | – | – | COc1ccc(-c2cc(Cn3ccnc3)c3ccc4[nH]ccc4c3n2)cc1 | > 100 | 25.5 | 23.3 | – | – | –
6 | – | – | – | – | 2.11 | – | – | – | – | – | – | 40 | – | OCc1cc(-c2ccccc2)nc2c1ccc1[nH]ccc12 | – | – | – | – | – | –
7 | 39.5 | 50.6 | > 100 | > 100 | > 10 | > 100 | > 100 | > 5 | Not Active | – | > 5 | – | Active | COc1ccc(-c2cc(Cn3cncn3)c3ccc4[nH]ccc4c3n2)cc1 | 82 | 28.4 | 43.8 | – | – | –
8 | 27 | 16.9 | 36.5 | 23.3 | 0.0114 | 21.2 | 13.5 | 0.919 | Not Active | – | 0.23 | – | Active | c1ccc(-c2cc(Cn3ccnc3)c3ccc4[nH]ccc4c3n2)cc1 | 23.6 | 17 | 29.6 | Dose-dependent effect | Active | inactive
9 | – | – | – | – | > 10 | – | 17.2 | – | Active | – | – | – | – | CCOC(=O)c1cc(-c2ccccc2)nc2c1ccc1[nH]ccc12 | – | – | – | – | – | –
